In ChEMBL document CHEMBL1944560, “Antitumor agents 292. Design, synthesis and pharmacological study of S- and O-substituted 7-mercapto- or hydroxy-coumarins and chromones as potent cytotoxic agents” (2012) one finds GI50 and Activity data, which are given here for 36 compounds.

Assay [1] is described as follows: Antiproliferative activity against human KBVIN cells after 72 hrs by SRB assay. Format: functional. Summed up:
(§1)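 Cells fixed in situ with 10% TCA at time of drug addition as time-zero reference. Drug exposure 72 h after attachment, then 10% TCA fixation and 0.4% SRB in 1% HOAc for 10 min. Unbound dye washed off with 1% HOAc, bound dye dissolved in 10 mM trizma base, absorbance read at 515 nm. GI50 is the concentration halving net protein increase relative to control.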

A further assay relates to KB. Briefly: Antiproliferative activity against human KB cells after 72 hrs by SRB assay. Format: functional. Summed up: as §1
In a further assay the test system is DU-145. Description: Antiproliferative activity against human DU145 cells after 72 hrs by SRB assay. Format: functional. The following applies: DU-145, 72 h. Summed up:
as §1

Assay [2] relates to A549. Description: Antiproliferative activity against human A549 cells after 72 hrs by SRB assay. In kind it is functional. Conditions: A549, 72 h. Summed up:
as §1

Assay [3] relates to A549. Briefly: Induction of cell cycle arrest in human A549 cells assessed as G0/G1 phase cells at 10 mg after 48 hrs by FACS-based flow cytometry (reference value: 26.9%). Format: functional.
The test system of assay [4] is A549. Description: Induction of cell cycle arrest in human A549 cells assessed as G0/G1 phase cells at 5 mg after 48 hrs by FACS-based flow cytometry (reference value: 26.9%). In kind it is functional.
Assay [5] concerns A549. Description: Induction of cell cycle arrest in human A549 cells assessed as G2/M phase cells at 5 mg after 48 hrs by FACS-based flow cytometry (reference value: 6.36%). Format: functional.
The subject of assay [6] is A549. Description: Induction of apoptosis in human A549 cells after 48 hrs by DNA fluorochrome Hoechst-staining based fluorescence microscopy. In kind it is functional, cell-based. Summed up: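 A549 seeded at 5 × 10^3 cells/well, treated at 0, 1, 5 and 10 µg/mL for 48 h. Monolayer fixed and stained with Hoechst 33258 for 20 min, washed with PBS, examined by fluorescence microscopy. Cells with condensed or fragmented, brightly stained nuclei scored apoptotic. Three independent experiments.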

The subject of assay [7] is A549. Briefly: Induction of cell cycle arrest in human A549 cells assessed as G2/M phase cells at 10 mg after 48 hrs by FACS-based flow cytometry (reference value: 6.36%). Format: functional.
In assay [8] the test system is A549. Description: Antiproliferative activity against human A549 cells after 48 hrs by MTT assay. In kind it is functional, cell-based. Summed up: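 A549 seeded at 5 × 10^3 cells/well. Exposed to 0.06, 0.23, 0.94, 3.75, 15 or 60 μg/mL for 48 h, then medium replaced. MTT (5 mg/mL solution) added for 4 h at 37 °C, formazan dissolved in DMSO, absorbance at 570 nm. Viability expressed as % of untreated cells. Mean ± SD of three independent experiments.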

Assay [9] relates to A549. Description: Induction of cell cycle arrest in human A549 cells assessed as S phase cells at 5 mg after 48 hrs by FACS-based flow cytometry (reference value: 66.74%). In kind it is functional.
Assay [10] relates to A549. Description: Induction of cell cycle arrest in human A549 cells assessed as G0/G1 phase cells at 1 mg after 48 hrs by FACS-based flow cytometry (reference value: 26.9%). Format: functional.
Assay [11] has as its system A549. Description: Induction of cell cycle arrest in human A549 cells assessed as G2/M phase cells at 1 mg after 48 hrs by FACS-based flow cytometry (reference value: 6.36%). In kind it is functional.
Assay [12] has as its system A549. Description: Induction of cell cycle arrest in human A549 cells assessed as S phase cells at 1 mg after 48 hrs by FACS-based flow cytometry (reference value: 66.74%). In kind it is functional.
For assay [13], the system named is A549. Description: Induction of cell cycle arrest in human A549 cells assessed as S phase cells at 10 mg after 48 hrs by FACS-based flow cytometry (reference value: 66.74%). In kind it is functional.

Each structure is given as a SMILES string. Where only a bound is given, the exact number is not on record here.

Take `CCc1cc(=O)c2ccc(OC)c(CBr)c2o1`: the GI50 (in assay [1]; in the assay on KB; with DU-145; with A549 [2]) was over 33.6 µM in each case.
`CC(=O)O[C@H]1C(=O)[C@@]2(C)[C@H]([C@H](OC(=O)c3ccccc3)[C@]3(O)C[C@H](OC(=O)[C@H](O)[C@@H](NC(=O)c4ccccc4)c4ccccc4)C(C)=C1C3(C)C)[C@]1(OC(C)=O)CO[C@@H]1C[C@@H]2O` [PACLITAXEL]: the GI50 in assay [1] was over 1 µM; in the assay with KB, 0.00412 µM; in the assay on DU-145 it was 0.00386 µM; with A549 [2], 0.00546 µM.
Turning to `Cc1cc(=O)oc2cc(SCc3cccc(OC(F)(F)F)c3)ccc12`, the GI50 in assay [1] amounted to 15.3 µM; with KB, 14.8 µM; with DU-145, 15.5 µM; with A549 [2], 17.4 µM.
In the case of `CC(C)Oc1ccc2c(=O)cc(C(C)Br)oc2c1CBr` (stereo not given), the 50% growth inhibitory concentration (GI50) in [1] was 11.4 µM; in the assay with KB it was 12.8 µM; in the assay on DU-145, 15.5 µM; in the assay on A549 [2] it was 12.8 µM.
As to `Cc1cc(=O)oc2cc(SCc3ccncc3)ccc12`, the GI50 (in assay [1]; in the assay with KB; in the assay with DU-145; with A549 [2]) was over 35.3 µM in each case.
Turning to `CCc1oc2c(C)c(OCc3ccccc3)ccc2c(=O)c1Br`, the GI50 (in [1]; with KB; with DU-145; in the assay on A549 [2]) was over 26.8 µM each time.
For `CCc1cc(=O)c2ccc(Sc3cccc(Cl)n3)c(C)c2o1`, the 50% growth inhibitory concentration (GI50) is 23.9 µM in assay [1], over 30.1 µM in the assay on KB, over 30.1 µM in the assay on DU-145 and over 30.1 µM in the assay on A549 [2].
Take `COc1cc(CSc2ccc3c(C)cc(=O)oc3c2)c([N+](=O)[O-])cc1OC`: the GI50 (in assay [1]; in the assay on KB; in the assay on DU-145; in the assay with A549 [2]) was over 25.8 µM in each case.
Consider `CCc1cc(=O)c2ccc(OC(C)C)c(CBr)c2o1`, for which the GI50 (in assay [1]; in the assay on KB; in the assay with DU-145; with A549 [2]) was over 30.8 µM throughout.
For the compound `CCc1oc2c(C)c(OC(C)C)ccc2c(=O)c1Br`, the GI50 in [1] is 5.84 µM; with KB, 22.6 µM; with DU-145, over 30.8 µM; in the assay on A549 [2], over 30.8 µM.
`Cc1cc(=O)oc2cc(Sc3cccc(Cl)n3)ccc12`: the Activity was 0.12% in the assay with A549 [3]; 0.67% in the assay with A549 [4]; 88.98% in the assay on A549 [5]; “Dose-dependent effect” in the assay with A549 [6]; 83.86% in the assay on A549 [7]; “Dose-dependent effect” in the assay with A549 [8]. Moreover, the Activity in the assay on A549 [9] worked out at 10.36%; in the assay with A549 [10] it was 5.02%; in the assay on A549 [11], 83.58%; with A549 [12], 11.4%; with A549 [13], 16.03%. Also, the GI50 was 0.92 µM in assay [1], 0.92 µM in the assay with KB, 1.15 µM with DU-145 and 2.11 µM with A549 [2].
As for `Cc1cc(=O)oc2cc(SCc3cccc(C#N)c3)ccc12`, the GI50 (in [1]; with KB; in the assay on DU-145; in the assay with A549 [2]) was over 32.5 µM in each case.
`COc1cccc(CSc2ccc3c(C)cc(=O)oc3c2)c1`: the 50% growth inhibitory concentration (GI50) (in [1]; with KB; in the assay on DU-145; with A549 [2]) was over 32 µM each time.
Take `CC(C)COc1ccc2c(=O)cc(C(C)Br)oc2c1CBr` (stereo not given): the 50% growth inhibitory concentration (GI50) came out at 9.45 µM in assay [1], 10.9 µM with KB, 10.5 µM in the assay on DU-145 and 8.71 µM in the assay on A549 [2].
For `CCc1cc(=O)c2ccc(Sc3cccc(Cl)[n+]3[O-])cc2o1`, in that order: over 30 µM, over 30 µM, over 30 µM and over 30 µM.
For the compound `CCc1oc2c(C)c(OCc3cccc(C(F)(F)F)c3)ccc2c(=O)c1Br`, the GI50 (in assay [1]; in the assay with KB; in the assay with DU-145; with A549 [2]) was over 22.7 µM each time.
As for `CCc1cc(=O)c2ccc(OCc3cccc(C#N)c3)c(C)c2o1`, the 50% growth inhibitory concentration (GI50) (in [1]; in the assay with KB; in the assay with DU-145; in the assay with A549 [2]) was over 31.3 µM in each case.
Regarding `Cc1cc(=O)oc2cc(SC3CCOC3=O)ccc12` (stereo not given), the concentration for 50% growth inhibition (GI50) (in assay [1]; with KB; in the assay on DU-145; in the assay with A549 [2]) was over 36.2 µM each time.
In the case of `Cc1cc(=O)oc2cc(SCc3cccnc3)ccc12`, the GI50 (in assay [1]; in the assay on KB; with DU-145; in the assay on A549 [2]) was over 35.3 µM throughout.
Regarding `CCc1cc(=O)c2ccc(OCC(C)C)c(CBr)c2o1`, the GI50 (in assay [1]; in the assay with KB; in the assay on DU-145; with A549 [2]) was over 29.5 µM each time.
On to `CCOc1ccc2c(=O)cc(C(C)Br)oc2c1CBr` (stereo not given), for which the GI50 is 12.8 µM in [1], 15.6 µM in the assay with KB, 20.9 µM in the assay with DU-145 and 19.8 µM in the assay with A549 [2].
Consider `CCc1cc(=O)c2ccc(OCc3ccccc3)c(C)c2o1`, for which the concentration for 50% growth inhibition (GI50) in [1] was 24.8 µM; in the assay with KB it was over 34 µM; in the assay with DU-145, 27.7 µM; with A549 [2] it was over 34 µM.
With `Cc1cc(=O)oc2cc(Sc3cccc(Cl)[n+]3[O-])ccc12`, the GI50 in [1] was 24.5 µM; in the assay on KB, over 31.3 µM; in the assay on DU-145, over 31.3 µM; with A549 [2], over 31.3 µM.
For `Cc1cc(=O)oc2cc(SCc3cccc(C(F)(F)F)c3)ccc12`, the concentration for 50% growth inhibition (GI50) (in assay [1]; in the assay on KB; in the assay with DU-145; in the assay on A549 [2]) was over 28.5 µM throughout.
In the case of `CCc1cc(=O)c2ccc(Sc3cccc(Cl)[n+]3[O-])c(C)c2o1`, the GI50 (in [1]; in the assay with KB; in the assay with DU-145; in the assay with A549 [2]) was over 28.8 µM each time.
For the compound `CCc1oc2c(C)c(OC)ccc2c(=O)c1Br`, the GI50 in assay [1] was 23.2 µM; with KB it was over 33.6 µM; in the assay with DU-145 it was over 33.6 µM; with A549 [2], over 33.6 µM.
Turning to `COc1ccc(Br)c(CSc2ccc3c(C)cc(=O)oc3c2)c1`, the GI50 in assay [1] was over 25.6 µM; in the assay with KB it was 16 µM; with DU-145, over 25.6 µM; with A549 [2], 15.3 µM.
`CCc1cc(=O)c2ccc(OCc3cccc(C(F)(F)F)c3)c(C)c2o1`: the GI50 (in assay [1]; with KB; with DU-145; with A549 [2]) was over 27.6 µM in each case.
As to `CCc1cc(=O)c2ccc(Sc3cccc(Cl)n3)cc2o1`, the 50% growth inhibitory concentration (GI50) (in assay [1]; with KB; with DU-145; with A549 [2]) was over 31.5 µM each time.
As for `COc1ccc2c(=O)cc(C(C)Br)oc2c1CBr` (stereo not given), the 50% growth inhibitory concentration (GI50) in assay [1] is 17 µM; in the assay with KB, 15.1 µM; in the assay on DU-145, over 26.6 µM; in the assay on A549 [2], over 26.6 µM.
Regarding `CCOc1ccc2c(=O)cc(CC)oc2c1CBr`, the GI50 (in assay [1]; in the assay with KB; in the assay with DU-145; in the assay on A549 [2]) was over 32.1 µM throughout.
With `Cc1cc(=O)oc2cc(SCc3ccccn3)ccc12`, the GI50 (in assay [1]; in the assay on KB; in the assay on DU-145; in the assay with A549 [2]) was over 35.3 µM in each case.
Regarding `COC(=O)c1cccc(CSc2ccc3c(C)cc(=O)oc3c2)c1`, the GI50 came to 5.41 µM in assay [1], 2.06 µM in the assay on KB, 14.1 µM in the assay with DU-145 and 7.7 µM in the assay on A549 [2].
For the compound `Cc1cccc(CSc2ccc3c(C)cc(=O)oc3c2)c1`, the GI50 (in assay [1]; in the assay with KB; with DU-145; with A549 [2]) was over 33.7 µM each time.
With `CCc1cc(=O)c2ccc(OCc3cccc(C)c3)c(C)c2o1`, the GI50 turned out to be 24.9 µM in [1], 28.6 µM with KB, 24.1 µM with DU-145 and 24.9 µM in the assay on A549 [2].
Regarding `COc1cc(CSc2ccc3c(C)cc(=O)oc3c2)cc(OC)c1`, the GI50 (in [1]; in the assay on KB; in the assay with DU-145; in the assay with A549 [2]) was over 29.2 µM each time.
